Measured values from ChEMBL document CHEMBL1146084, “Discovery of orally efficacious melanin-concentrating hormone receptor-1 antagonists as antiobesity agents. Synthesis, SAR, and biological evaluation of bicyclo[3.1.0]hexyl ureas” (J Med Chem, 2006).
pKi: −log10 of the molar value.

Columns and labels:
[1] = (§1) AUC (0-6h) in rat at 10 mg/kg, po; format: ADME, organism-based, Plasma; set-up: time < 6 hr, dose 10 mg/kg, route oral; details: plasma
[2] = molecular target: T1, Melanin-concentrating hormone receptor 1 (Homo sapiens, UniProt Q99705); assay: Displacement of [125I]MCH from human MCHR1 expressed in CHO cell; format: cell-based
[3] = molecular target: Melanin-concentrating hormone receptor 1 (Mus musculus) (UniProt Q8JZL2); assay: Receptor occupancy ex vivo by displacement of [125I]S36057 binding from MCHR1 in C57BL/6N mouse brain after 6 hrs at 30 mg/kg, po; format: functional, organism-based; set-up: dose 30 mg/kg
Summary of the method: (§2)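 Male C57Bl/6NCrl:BR mice given vehicle (HPβCD) or compound orally; killed by CO2 at 6 or 24 h post-dose (chronic studies: 24 h after last daily dose, n = 3/group). 16 µm frozen caudate putamen sections incubated 30 min at room temperature with 700 pM [125I]-S36057 in MCH-R1 binding buffer; 1 µM MCH defines nonspecific binding. Phosphorimager quantitation; % inhibition versus vehicle.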

Mus musculus [4] = assay: Reduction of food intake in orally dosed C57BL/6N DIO mouse after 24 hrs at 30 mg/kg relative to control; format: functional; details: route oral
Summary of the method: (§3)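 Male C57Bl/6NCrl:BR mice made obese on a 45%-fat diet, individually housed, 12 h light/dark, 22 °C; acclimated to oral 20% hydroxypropyl-β-cyclodextrin vehicle for 2-3 days. Single oral 30 mg/kg dose in 20% HPβCD; food intake weighed to 0.01 g at 2, 6 and 24 h, expressed as % of vehicle ± SEM.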

Mus musculus [5] = assay: Reduction of food intake in orally dosed C57BL/6N DIO mouse after 2 hrs at 30 mg/kg relative to control; format: functional; set-up: Activity: scale not given: the % may be the effect or the level left; details: route oral; summary of the method: as §3
Mus musculus [6] = assay: Reduction of food intake in orally dosed C57BL/6N DIO mouse after 6 hrs at 30 mg/kg relative to control; format: functional; details: route oral; summary of the method: as §3
[7] = molecular target: Melanin-concentrating hormone receptor 1 (Mus musculus) (UniProt Q8JZL2); assay: Receptor occupancy ex vivo by displacement of [125I]S36057 binding from MCHR1 in C57BL/6N mouse brain after 24 hrs at 30 mg/kg, po; format: functional, organism-based; set-up: dose 30 mg/kg; summary of the method: as §2
[8] = molecular target: T1, Melanin-concentrating hormone receptor 1; assay: Inhibition of MCH-mediated calcium influx in CHO cells expressing human MCHR1 by FLIPR assay; format: functional, cell-based
Summary of the method: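 After two washes, treated with vehicle (buffer, 2% DMSO) or compound, then stimulated with 30 nM MCH; intracellular Ca²⁺ change read by FLIPR.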

Rattus norvegicus = assay: as §1; format: ADME, organism-based, Plasma; set-up: time < 6 hr, dose 10 mg/kg, route oral; details: in vivo, 6 h

T1 sequence (Q99705 whole entry): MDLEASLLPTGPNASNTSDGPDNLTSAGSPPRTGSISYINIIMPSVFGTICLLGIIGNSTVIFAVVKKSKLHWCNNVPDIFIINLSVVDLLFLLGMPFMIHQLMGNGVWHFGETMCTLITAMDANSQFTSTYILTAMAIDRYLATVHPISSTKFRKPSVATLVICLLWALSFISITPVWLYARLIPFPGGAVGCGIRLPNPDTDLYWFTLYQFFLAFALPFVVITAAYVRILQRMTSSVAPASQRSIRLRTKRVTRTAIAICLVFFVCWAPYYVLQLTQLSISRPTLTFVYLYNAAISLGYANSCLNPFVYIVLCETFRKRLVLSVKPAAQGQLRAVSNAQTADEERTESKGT
Chain of Melanin-concentrating hormone receptor 1 (Mus musculus) (Q8JZL2 whole entry): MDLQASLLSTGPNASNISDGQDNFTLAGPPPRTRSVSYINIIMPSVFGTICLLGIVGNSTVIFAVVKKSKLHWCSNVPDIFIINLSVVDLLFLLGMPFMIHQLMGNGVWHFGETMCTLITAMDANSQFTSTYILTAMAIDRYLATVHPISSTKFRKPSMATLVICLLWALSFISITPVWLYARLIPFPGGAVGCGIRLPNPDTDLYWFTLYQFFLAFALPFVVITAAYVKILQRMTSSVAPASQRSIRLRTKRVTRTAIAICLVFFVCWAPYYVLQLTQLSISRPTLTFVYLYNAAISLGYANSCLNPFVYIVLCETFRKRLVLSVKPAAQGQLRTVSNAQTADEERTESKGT

Row | AUC(0-t) at 6 h [1] | pKi [2] | Activity [3] | Activity [7] | SMILES | further results
1 | 1490 ng·h/mL | 7.82 | 69% |  | N#Cc1cccc([C@@]23CC[C@H](N(CCN4CCCC4)C(=O)Nc4cc(Cl)cc(Cl)c4)[C@@H]2C3)c1 | 
2 | 436 ng·h/mL |  |  |  | CN1CCN(CCCN(C(=O)Nc2ccc(F)c(Cl)c2)[C@@H]2CC[C@]3(c4cccc(Cl)c4)C[C@H]23)CC1 | 
3 | 2190 ng·h/mL |  | 81% |  | N#Cc1cccc([C@]23CC[C@@H](N(CCN4CC[C@@H](O)C4)C(=O)Nc4ccc(F)c(C(F)(F)F)c4)[C@H]2C3)c1 | Food intake (% of vehicle control) (Mus musculus [4]): 80.8%; Food intake (% of vehicle) (Mus musculus [5]): 65.7%; Food intake (% of vehicle control) (Mus musculus [6]): 68.2%
4 |  | 6.22 |  |  | N#Cc1cccc(C2=CC(N(CCN3CCCC3)C(=O)Nc3cc(Cl)cc(Cl)c3)CC2)c1 (configuration not stated) | 
5 | 1460 ng·h/mL |  | 53% |  | CN1CCN(CCN(C(=O)Nc2ccc(F)c(C(F)(F)F)c2)[C@@H]2CC[C@]3(c4cccc(C#N)c4)C[C@H]23)CC1 (relative stereo) | 
6 | 2740 ng·h/mL | 8.15 | 65% | 0% | CN1CCN(CCCN(C(=O)Nc2ccc(F)c(Cl)c2)[C@@H]2CC[C@]3(c4cc(F)cc(F)c4)C[C@H]23)CC1 (relative stereo) | 
7 | 1610 ng·h/mL | 8.36 | 97% | 0% | CN1CCN(CCCN(C(=O)Nc2ccc(F)c(Cl)c2)[C@@H]2CC[C@]3(c4ccc(F)c(F)c4)C[C@H]23)CC1 (relative stereo) | 
8 | 3080 ng·h/mL | 8.40 | 81% | 36% | CN1CCN(CCCN(C(=O)Nc2ccc(F)c(C(F)(F)F)c2)[C@@H]2CC[C@]3(c4ccc(F)c(C#N)c4)C[C@H]23)CC1 (relative stereo) | 
9 |  | 6.14 |  |  | CN1CCN(CCCN(C(=O)Nc2ccc(F)c(Cl)c2)[C@@H]2CC[C@]3(c4cccc(S(C)(=O)=O)c4)C[C@H]23)CC1 (relative stereo) | 
10 | 438 ng·h/mL | 8.55 | 100% | 7% | COc1ccc([C@]23CC[C@@H](N(CCCN4CCN(C)CC4)C(=O)Nc4ccc(F)c(C(F)(F)F)c4)[C@H]2C3)cc1 (relative stereo) | Kb [8]: 9 nM
11 | 1660 ng·h/mL | 8.46 | 100% | 6% | CN1CCN(CCCN(C(=O)Nc2ccc(F)c(C(F)(F)F)c2)[C@@H]2CC[C@]3(c4ccc(C#N)c(F)c4)C[C@H]23)CC1 (relative stereo) | 
12 |  | 7.48 | 0% | 4% | Cc1cccc([C@]23CC[C@@H](N(CCCN4CCN(C)CC4)C(=O)Nc4ccc(F)c(Cl)c4)[C@H]2C3)c1 (relative stereo) | 
13 | 2340 ng·h/mL | 8.03 | 8% |  | CN1CCN(CCCN(C(=O)Nc2ccc(F)c(Cl)c2)[C@@H]2CC[C@]3(c4ccc(S(C)(=O)=O)cc4)C[C@H]23)CC1 (relative stereo) | 
14 | 504 ng·h/mL | 7.54 | 39% | 12% | CN1CCN(CCCN(C(=O)Nc2ccc(F)c(Cl)c2)[C@@H]2CC[C@]3(c4cccc(OC(F)(F)F)c4)C[C@H]23)CC1 (relative stereo) | 
15 | 571 ng·h/mL | 8.54 | 73% | 0% | COc1cccc([C@]23CC[C@@H](N(CCCN4CCN(C)CC4)C(=O)Nc4ccc(F)c(C(F)(F)F)c4)[C@H]2C3)c1 (relative stereo) | Kb [8]: 8 nM
16 |  | 6.40 |  |  | CN1CCN(CCCN(C(=O)Nc2ccc(F)c(Cl)c2)[C@@H]2CC[C@]3(c4cccc(NS(C)(=O)=O)c4)C[C@H]23)CC1 (relative stereo) | 
17 | 999 ng·h/mL |  | 57% |  | N#Cc1cccc([C@]23CC[C@@H](N(CCN4CCCCC4)C(=O)Nc4ccc(F)c(Cl)c4)[C@H]2C3)c1 (relative stereo) | 
18 | 888 ng·h/mL | 8.64 | 85% | 10% | CN1CCN(CCCN(C(=O)Nc2ccc(F)c(C(F)(F)F)c2)[C@@H]2CC[C@]3(c4cccc(F)c4)C[C@H]23)CC1 (relative stereo) | 
19 |  | 5.66 |  |  | CN1CCN(CCCN(C(=O)Nc2ccc(F)c(Cl)c2)[C@H]2CC[C@@H](c3cccc(C#N)c3)C2)CC1 (relative stereo) | 
20 |  | 6.01 |  |  | CS(=O)(=O)c1ccc([C@]23CC[C@@H](N(CC4CCN(S(C)(=O)=O)CC4)C(=O)Nc4ccc(F)c(Cl)c4)[C@H]2C3)cc1 (relative stereo) | 

Row | AUC(0-t) at 6 h [1] | pKi [2] | Activity [3] | Activity [7] | SMILES | further results
21 | 3470 ng·h/mL | 8.10 | 27% | 0% | N#Cc1ccc([C@]23CC[C@@H](N(CCCN4CCNCC4)C(=O)Nc4ccc(F)c(C(F)(F)F)c4)[C@H]2C3)cc1 (relative stereo) | Kb [8]: 9 nM
22 | 450 ng·h/mL | 8.60 | 64% |  | N#Cc1cccc([C@]23CC[C@@H](N(CCCCN4CCOCC4)C(=O)Nc4ccc(F)c(C(F)(F)F)c4)[C@H]2C3)c1 (relative stereo) | Food intake (% of vehicle control) (Mus musculus [4]): 94.1%; Food intake (% of vehicle) (Mus musculus [5]): 88%; Food intake (% of vehicle control) (Mus musculus [6]): 83.4%
23 | 822 ng·h/mL |  |  |  | N#Cc1cccc([C@]23CC[C@@H](N(CCN4CCCC4)C(=O)Nc4ccc(F)c(Cl)c4)[C@H]2C3)c1 (relative stereo) | 
24 | 140 ng·h/mL |  | 40% |  | CC(C)CN1CCN(CCN(C(=O)Nc2ccc(F)c(C(F)(F)F)c2)[C@@H]2CC[C@]3(c4cccc(C#N)c4)C[C@H]23)CC1 (relative stereo) | 
25 | 2170 ng·h/mL | 8.74 | 100% | 29% | CN1CCN(CCCN(C(=O)Nc2ccc(F)c(C(F)(F)F)c2)[C@@H]2CC[C@]3(c4ccc(F)cc4)C[C@H]23)CC1 (relative stereo) | Kb [8]: 15 nM
26 |  | 6.79 |  |  | CN1CCN(CCCN(C(=O)Nc2ccc(F)c(Cl)c2)[C@@H]2CC[C@@H](c3cccc(C#N)c3)C2)CC1 (relative stereo) | 
27 |  | 7.89 | 25% | 12% | CN1CCN(CCCN(C(=O)Nc2ccc(F)c(Cl)c2)[C@@H]2CC[C@]3(c4ccsc4)C[C@H]23)CC1 (relative stereo) | 
28 | 1130 ng·h/mL |  | 79% | 0% | CN1CCN(CCCN(C(=O)Nc2ccc(F)c(Cl)c2)[C@@H]2CC[C@]3(c4ccccc4)C[C@H]23)CC1 (relative stereo) | 
29 | 1680 ng·h/mL |  | 85% |  | CN1CCN(CCCCN(C(=O)Nc2ccc(F)c(C(F)(F)F)c2)[C@@H]2CC[C@]3(c4cccc(C#N)c4)C[C@H]23)CC1 (relative stereo) | Food intake (% of vehicle control) (Mus musculus [4]): 89.1%; Food intake (% of vehicle) (Mus musculus [5]): 81.1%; Food intake (% of vehicle control) (Mus musculus [6]): 81.6%
30 | 722 ng·h/mL | 8.48 | 73% | 0% | CN1CCN(CCCN(C(=O)Nc2ccc(F)c(Cl)c2)[C@@H]2CC[C@]3(c4cccc(F)c4)C[C@H]23)CC1 (relative stereo) | 
31 | 1160 ng·h/mL |  | 72% |  | N#Cc1cccc([C@]23CC[C@@H](N(CCCCN4CCCCC4)C(=O)Nc4ccc(F)c(C(F)(F)F)c4)[C@H]2C3)c1 (relative stereo) | Food intake (% of vehicle control) (Mus musculus [4]): 102%; Food intake (% of vehicle) (Mus musculus [5]): 92%; Food intake (% of vehicle control) (Mus musculus [6]): 101.1%
32 |  | 5.79 |  |  | CS(=O)(=O)c1ccc([C@]23CC[C@@H](N(CCCN4CCCC4=O)C(=O)Nc4ccc(F)c(Cl)c4)[C@H]2C3)cc1 (relative stereo) | 
33 |  | 8.00 | 37% | 17% | CN1CCN(CCCN(C(=O)Nc2ccc(F)c(Cl)c2)[C@@H]2CC[C@]3(c4cccc(N)c4)C[C@H]23)CC1 (relative stereo) | 
34 | 578 ng·h/mL |  | 96% | 15% | CN1CCN(CCCN(C(=O)Nc2ccc(F)c(Cl)c2)[C@@H]2CC[C@]3(c4ccc(OC(F)(F)F)cc4)C[C@H]23)CC1 (relative stereo) | Food intake (% of vehicle control) (Mus musculus [4]): 85.9%; Activity (Mus musculus [5]): 86.2%; Food intake (% of vehicle control) (Mus musculus [6]): 80.5%
35 |  |  | 18% | 0% | CC(=O)Nc1cccc([C@]23CC[C@@H](N(CCCN4CCN(C)CC4)C(=O)Nc4ccc(F)c(Cl)c4)[C@H]2C3)c1 (relative stereo) | 
36 |  |  | 25% | 11% | CN1CCN(CCCN(C(=O)Nc2ccc(F)c(Cl)c2)[C@@H]2CC[C@]3(c4cccnc4)C[C@H]23)CC1 (relative stereo) | 
37 |  | 7.89 |  |  | N#Cc1cccc([C@]23CC[C@@H](N(CCN4CC[C@@H](O)C4)C(=O)Nc4ccc(F)c(Cl)c4)[C@H]2C3)c1 (stereo in doubt; (+)-23c) [listing 1 of 2 here] | AUC (Rattus norvegicus): 585 ng·h/mL
38 |  |  | 32% |  | N#Cc1cccc([C@]23CC[C@@H](N(CCN4CC[C@@H](O)C4)C(=O)Nc4ccc(F)c(Cl)c4)[C@H]2C3)c1 (stereo in doubt; (+)-23c) [listing 2 of 2 here] | 
39 |  |  |  |  | N#Cc1cccc([C@]23CC[C@@H](N(CCN4CC[C@@H](O)C4)C(=O)Nc4ccc(F)c(Cl)c4)[C@H]2C3)c1 (stereo in doubt; (-)-23d) [listing 1 of 2 here] | AUC (Rattus norvegicus): 2404 ng·h/mL
40 |  |  | 57% |  | N#Cc1cccc([C@]23CC[C@@H](N(CCN4CC[C@@H](O)C4)C(=O)Nc4ccc(F)c(Cl)c4)[C@H]2C3)c1 (stereo in doubt; (-)-23d) [listing 2 of 2 here] | 
